In general, bioavailability refers to the share of a dose that reaches the circulation, judged against a reference dose that is usually intravenous. What is called AUC is the area under the concentration-time curve, a measure of exposure. Low readings indicate low exposure, high ones high exposure. Usually half-life stands for how long it takes for the measured level to halve. Low values mean rapid decline, high ones slow decline. As a reminder, the IC50 is the concentration that gives 50% inhibition. A higher IC50 goes with a need for much substance. One may read the inhibition as how much of the control response was suppressed. The low end stands for a response near the control, the high end for a response far below the control.

Series [1] can be described thus: Oral bioavailability in rat after oral administration at 9.7 mg/kg dose. In kind it is ADME, organism-based. To be noted: in vivo. The method, boiled down: (§1)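 Rats dosed orally, single dose per compound (9.7–13 mg/kg). Preliminary PK: oral bioavailability (%F), AUC (ng·hr/mL) and t1/2 (h) derived; values are average of n=3.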
The nature of series [2]: AUC in rat after oral administration at 9.7 mg/kg dose. The series is classed as ADME, organism-based. More on the design: dose 9.7 mg/kg, route oral. The note with it: plasma. The method, boiled down: as §1
Series [3] is described as follows: Half life period in rat after oral administration at 9.7 mg/kg dose. The series is classed as ADME, organism-based. More on the design: dose 9.7 mg/kg, route oral. To be noted: in vivo. In short, it runs like this:
as §1

The next series is filed under the species Homo sapiens. Description: Amount of parent compound remaining after incubation with human liver microsomes for 30 min. The series is classed as functional. The method, boiled down:
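Human liver microsome (liver S-9) incubation for 30 min; read-out is percent of parent drug remaining.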
Background: Microsomes from liver hold many membrane-bound enzymes, among them those of drug oxidation.

The species named for series [4] is Rattus norvegicus. The series can be described thus: Inhibition of 1-14C]palmitoyl-CoA oxidation in rat heart mitochondria. In kind it is functional. In short, it runs like this: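 Rat heart mitochondria; substrate 1-14[C]-palmitoyl-CoA, oxidation measured. Tested at 6 concentrations; IC50 from non-linear regression curve fit, mean of n=3. Run only for compounds giving ≥50% inhibition at 100 µM.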

The species entered for series [5] is Rattus norvegicus. Description: Inhibition of 1-14C]palmitoyl-CoA oxidation in rat heart mitochondria at 100 uM concentration. In kind it is functional. The method, boiled down: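 Single-point screen at 100 µM: percent inhibition of 1-14[C]-palmitoyl-CoA oxidation in rat heart mitochondria. 95% confidence limits generally ±15% of the mean.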
Series [6] is described as follows: Oral bioavailability in rat after oral administration at 13 mg/kg dose. The note with it: in vivo. The series is classed as ADME, organism-based. The method, boiled down:
as §1

Series [7] can be described thus: Half life period in rat after oral administration at 13 mg/kg dose. The note with it: in vivo. More on the design: dose 13 mg/kg, route oral. In kind it is ADME, organism-based. The method, boiled down: as §1
Series [8] can be described thus: Area under curve in rat after oral administration at 13 mg/kg dose. In kind it is ADME, organism-based. More on the design: dose 13 mg/kg, route oral. The note with it: in vivo. The method, boiled down: as §1
A short description of series [9]: Oral bioavailability in rat after oral administration at 10.5 mg/kg dose. The series is classed as ADME, organism-based. The note with it: in vivo. In short, it runs like this: as §1
Series [10] can be described thus: AUC in rat after oral administration at 10.5 mg/kg dose. More on the design: dose 10.5 mg/kg, route oral. The note with it: plasma. The series is classed as ADME, organism-based. In short, it runs like this:
as §1

A short description of series [11]: Half life period in rat after oral administration at 10.5 mg/kg dose. In kind it is ADME, organism-based. More on the design: dose 10.5 mg/kg, route oral. To be noted: in vivo. The method, boiled down:
as §1

The nature of series [12]: Oral bioavailability in rat after oral administration at 11.2 mg/kg dose. In kind it is ADME, organism-based. To be noted: in vivo. In short, it runs like this:
as §1

Series [13] is described as follows: AUC in rat after oral administration at 11.2 mg/kg dose. In kind it is ADME, organism-based. More on the design: dose 11.2 mg/kg, route oral. To be noted: plasma. In short, it runs like this: as §1
A short description of series [14]: Half life period in rat after oral administration at 11.2 mg/kg dose. To be noted: in vivo. More on the design: dose 11.2 mg/kg, route oral. The series is classed as ADME, organism-based. The method, boiled down: as §1

Consider `Cc1nc2cc(OC[C@H](O)CN3CCN(CC(=O)Nc4c(C)cccc4C)C[C@@H]3C)ccc2s1`, for which the bioavailability in [1] worked out at 5%. In addition, the AUC in series [2] was found to be 278 ng·h/mL. The compound further had a half-life in series [3] of 6.2 h. The Remaining in the series listed under Homo sapiens is less than 10%. In the series filed under Rattus norvegicus [4], the concentration for half-maximal inhibition (IC50) turned out to be 0.2 µM.

On to `Cc1nc2cc(OC[C@H](O)CN3CC4CC3CN4CC(=O)Nc3c(C)cccc3C)ccc2s1` (some centres undefined), for which the inhibition in the series filed under Rattus norvegicus [5] amounted to 40%.

Consider `Cc1nc2cc(OCC(O)CN3CCN(CC(=O)Nc4c(C)cccc4C)CC3)ccc2s1` (centres undefined), for which the bioavailability in [6] worked out at 45%. This compound gave a half-life in [7] of 3 h. Further, in the series listed under Homo sapiens, the Remaining stood at 50%. Besides, half-maximal inhibition in the series filed under Rattus norvegicus [4] (IC50) required 10 µM. Moreover, in the series listed under Rattus norvegicus [5], the inhibition stood at 88%. Further, the AUC in [8] came out at 1260 ng·h/mL.

In the series listed under Rattus norvegicus [5], `Cc1nc2cc(OCC(O)CN3CCN(CC(=O)Nc4c(C)cccc4C)CC3)ccc2o1` (centres undefined) had an inhibition of 34%.

Regarding `Cc1nc2cc(OCCCN3CCN(CC(=O)Nc4c(C)cccc4C)CC3)ccc2s1`, the Remaining in the series listed under Homo sapiens is less than 30%. In the series filed under Rattus norvegicus [5], this compound gave an inhibition of 38%.

`Cc1nc2cc(OC[C@H](O)CN3C[C@@H]4C[C@H]3CN4CC(=O)Nc3c(C)cccc3C)ccc2s1` gave an inhibition in the series filed under Rattus norvegicus [5] of 26%.

`Cc1nc2cc(OC[C@H](O)CN3CCN(CC(=O)Nc4c(C)cccc4C)CC3(C)C)ccc2s1` returned a bioavailability in [9] of 13%. The compound also registered an AUC in [10] of 265 ng·h/mL. Moreover, the Remaining in the series filed under Homo sapiens was less than 10%. Moreover, half-maximal inhibition in the series listed under Rattus norvegicus [4] (IC50) was put at 0.11 µM. In series [11], the half-life is 4.2 h.

On to `Cc1cccc(C)c1NC(=O)CN1CCN(CC(O)COc2ccc3oc(-c4cccc(C(F)(F)F)c4)nc3c2)CC1` (centres undefined), for which the Remaining in the series filed under Homo sapiens stood at 6%. In addition, inhibition in the series filed under Rattus norvegicus [4] was half-maximal at 13 µM (IC50). Also, the inhibition in the series filed under Rattus norvegicus [5] stood at 82%.

Turning to `Cc1nc2cc(OC[C@@H](O)CN3C(C)CN(CC(=O)Nc4c(C)cccc4C)CC3C)ccc2s1` (some centres undefined), in the series filed under Homo sapiens, the Remaining is less than 30%. Moreover, the half-maximal inhibitory concentration (IC50) in the series listed under Rattus norvegicus [4] amounted to 2.5 µM.

For the compound `Cc1nc2cc(OC[C@@H](O)CN3CCN(CC(=O)Nc4c(C)cccc4C)C[C@@H]3C)ccc2s1`, the Remaining in the series filed under Homo sapiens was less than 30%. This compound also came in with an IC50 in the series filed under Rattus norvegicus [4] of 5 µM.

Take `Cc1cccc(C)c1NC(=O)CN1CCN(CC(O)COc2ccc3oc(-c4ccccc4)nc3c2)CC1` (centres undefined): the Remaining in the series filed under Homo sapiens turned out to be 15%. The IC50 in the series filed under Rattus norvegicus [4] worked out at 23 µM. This compound displayed an inhibition in the series listed under Rattus norvegicus [5] of 70%.

For `Cc1cccc(C)c1NC(=O)CN1CCN(CC(O)COc2ccc3ncsc3c2)CC1` (centres undefined), in the series filed under Rattus norvegicus [5], the inhibition amounted to 3%.

On to `Cc1nc2cc(OC[C@H](O)CN3C(C)CN(CC(=O)Nc4c(C)cccc4C)CC3C)ccc2s1` (some centres undefined), for which the bioavailability in series [12] turned out to be 11%. In [13], this compound showed an AUC of 128 ng·h/mL. The half-life in series [14] is 3.5 h. Also, the Remaining in the series filed under Homo sapiens was 21%. The IC50 in the series filed under Rattus norvegicus [4] was determined as 0.07 µM.

With `Cc1cccc(C)c1NC(=O)CN1CCN(CC(O)COc2ccc3oc(-c4ccc(C(F)(F)F)cc4)nc3c2)CC1` (centres undefined), the Remaining in the series filed under Homo sapiens was 40%. For the same compound, the IC50 in the series filed under Rattus norvegicus [4] came to 8 µM. This compound yielded an inhibition in the series listed under Rattus norvegicus [5] of 89%.

For `CCc1nc2cc(OCC(O)CN3CCN(CC(=O)Nc4c(C)cccc4C)CC3)ccc2s1` (centres undefined), the Remaining in the series filed under Homo sapiens was found to be 29%. The compound also came in with an IC50 in the series filed under Rattus norvegicus [4] of 13 µM. Further, in the series filed under Rattus norvegicus [5], the inhibition was 75%.

Take `Cc1nc2ccc(OCC(O)CN3CCN(CC(=O)Nc4c(C)cccc4C)CC3)cc2s1` (centres undefined): in the series filed under Rattus norvegicus [5], the inhibition was 3%.

`Cc1nc2cc(OC[C@H](O)CN3CCN(CC(=O)Nc4c(C)cccc4C)CC3)ccc2s1`: the Remaining in the series filed under Homo sapiens is less than 27%. Moreover, the IC50 in the series filed under Rattus norvegicus [4] was 4 µM.

Take `Cc1nc2cc(OC[C@@H](O)CN3CCN(CC(=O)Nc4c(C)cccc4C)CC3)ccc2s1`: the Remaining in the series listed under Homo sapiens is 35%. In the series listed under Rattus norvegicus [5], this compound had an inhibition of 47%.

In the case of `Cc1nc2cc(OC[C@H](O)CN3CC(C)N(CC(=O)Nc4c(C)cccc4C)CC3C)ccc2s1` (some centres undefined), in the series listed under Homo sapiens, the Remaining was less than 10%. This compound displayed an IC50 in the series listed under Rattus norvegicus [4] of 0.023 µM.

Consider `Cc1nc2cc(OC[C@H](O)CN3CCN(CC(=O)Nc4c(C)cccc4C)C[C@H]3C)ccc2s1`, for which, in the series filed under Homo sapiens, the Remaining is less than 10%. The IC50 in the series listed under Rattus norvegicus [4] was 2 µM.

Turning to `CCCc1nc2cc(OCC(O)CN3CCN(CC(=O)Nc4c(C)cccc4C)CC3)ccc2s1` (centres undefined), the Remaining in the series filed under Homo sapiens is 15%. Further, the IC50 in the series filed under Rattus norvegicus [4] was 20 µM. Besides, the inhibition in the series filed under Rattus norvegicus [5] was determined as 70%.

Regarding `Cc1nc2cc(OC[C@@H](O)CN3CCN(CC(=O)Nc4c(C)cccc4C)C[C@H]3C)ccc2s1`, in the series listed under Homo sapiens, the Remaining is less than 10%. Also, the IC50 in the series filed under Rattus norvegicus [4] came to 10 µM.

As for `Cc1nc2cc(OCC(O)CN3CCN(CC(=O)Nc4c(C)cccc4C)CC3(C)C)ccc2s1` (centres undefined), the Remaining in the series listed under Homo sapiens was less than 10%. The compound also came in with an IC50 in the series listed under Rattus norvegicus [4] of 0.45 µM.

(Values after ChEMBL document CHEMBL1147575, “Novel inhibitors of fatty acid oxidation as potential metabolic modulators” (Bioorg Med Chem Lett, 2004).)
